Results taken from ChEMBL document CHEMBL3399972, “Structure-activity relationships of a novel pyranopyridine series of Gram-negative bacterial efflux pump inhibitors” (Bioorg Med Chem, 2015).
≈ marks a conversion by molar mass, not a printed value. Calls of active or inactive are those of the source. Where a SMILES comes first, the peptide text is derived from it. Bridges are numbered along the chain shown (N, C = ends). [ ]: non-standard residue; d: D form. Dab = NCC[C@H](N)C(=O)O

Assays:
Escherichia coli [1] = experiment: Inhibition of multidrug resistance efflux pump in Escherichia coli assessed as concentration required to reduce levofloxacin MIC by 4-fold by checkerboard assay
HeLa = experiment: Cytotoxicity against human HeLa cells; format: cell-based
Escherichia coli [2] = experiment: Effect on outer membrane permeability in AcrAB-deficient Escherichia coli HN1159 assessed as influx of nitrocefin at 20 uM; format: functional
Escherichia coli [3] = experiment: Inhibition of lactose permease in Escherichia coli HN1157 assessed as [3H]TMG accumulation up to 20 uM relative to control
In short: (§1)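 Proton motive force probed in E. coli HN1157 by LacY permease-mediated accumulation of [methyl-3H] thiogalactopyranoside (stock 1 mCi/ml, 7 Ci/mmol), compounds tested at concentrations up to 20 µM.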

Escherichia coli [4] = experiment: Inhibition of multidrug resistance efflux pump in wild-type Escherichia coli AB1157 assessed as concentration required to reduce piperacillin MIC by 4-fold by checkerboard assay
Escherichia coli [5] = experiment: Inhibition of lactose permease-dependent [3H]TMG uptake in Escherichia coli HN1157 up to 20 uM; in short: as §1
Escherichia coli [6] = experiment: Antibacterial activity against Escherichia coli at 100 uM; format: functional, organism-based
[7] = Aqueous solubility of the compound by nephlometric method; format: physicochemical
In short: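 Maximum solubility in water, measured by nephelometry.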

[8] = Inhibition of mouse liver microsome CYP3A4 at 3 uM after 10 mins by luminescence assay; format: ADME; details: microsomes
[9] = Metabolic stability in human liver microsomes assessed as compound remaining at 25 uM after 60 mins by HPLC analysis in presence of NADPH; format: ADME; details: read-out: Stability
In short: (§2)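 Human or mouse liver microsomes at 0.5 mg/mL in 100 mM potassium phosphate pH 7.4 with 3 mM MgCl2, test compound 25 µM final, with or without (control) 2 mM NADPH; 37 °C for one hour, then stopped with equal volume acetonitrile containing 0.1% trifluoroacetic acid. Value: peak area with NADPH relative to no-NADPH control, as percent remaining.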

[10] = Metabolic stability in mouse liver microsomes assessed as compound remaining at 25 uM after 60 mins by HPLC analysis in presence of NADPH; format: ADME; details: read-out: Stability; in short: as §2
Escherichia coli [11] = experiment: Inhibition of lactose permease in Escherichia coli HN1157 assessed as [3H]TMG accumulation up to 100 uM relative to control
Enterobacteriaceae = experiment: Antimicrobial activity against Enterobacteriaceae; format: functional
Escherichia coli [12] = experiment: Effect on outer membrane permeability in AcrAB-deficient Escherichia coli HN1159 assessed as influx of nitrocefin at 20 ug/ml; format: functional

SMILES	INH (Escherichia coli [1]) [µM]	CC50 (HeLa) [µM]	Activity (Escherichia coli [2]) [%]	[3H]TMG accumulation relative to control (Escherichia coli [3]) [%]	INH (Escherichia coli [4]) [µM]	inhibition (Escherichia coli [5])	Activity (Escherichia coli [6])	solubility kinetic [7] [µM]	inhibition (INH) [8] [%]	remaining at 1 h, 25 µM [9] [%]	remaining at 1 h, 25 µM [10] [%]	inhibition (Escherichia coli [11]) [%]	MIC (Enterobacteriaceae) [µM]	Activity (Escherichia coli [12]) [%]
CC1CN(c2nc(SCCc3cccc(F)c3)c(C#N)c3c2COC(C)(C)C3)CC(C)O1 (centres undefined)	1.6	> 100	99	103	1.6	inactive	inactive							
CC1CN(c2nc(SCCc3ccc(N)cc3)c(C#N)c3c2COC(C)(C)C3)CC(C)O1 (centres undefined)	0.8	52.2	102	100	0.8	inactive	inactive	12 (≈ 5.43 µg/mL)	59	76	72			
COCCN1CCN(c2nc(SCCc3ccccn3)c(C#N)c3c2COC(C)(C)C3)CC1	12.5	> 100			3.1		inactive	≥ 100	14	0	3			
N#CC(C#N)=NNc1cccc(Cl)c1												3		
COc1cccc(CCSc2nc(N3CCOCC3)c3c(c2C#N)CC(C)(C)OC3)c1	2.4	> 100	94	99	1.6	inactive	inactive	50 (≈ 22 µg/mL)	29	8	0			
CC1(C)Cc2c(C#N)c(SCCc3ccccc3)nc(N3CCOCC3)c2CO1	3.1	> 100	90	102	3.1	inactive	inactive	12 (≈ 4.91 µg/mL)		0	0		≥ 100	
COc1ccc(CCSc2nc(N3CCOCC3)c3c(c2C#N)CC(C)(C)OC3)cc1OC	1.3	69.4			0.8		inactive	25 (≈ 11.7 µg/mL)	49	21	5			
COCCN1CCN(c2nc(SCCc3ccccc3)c(C#N)c3c2COC(C)(C)C3)CC1	6.3	34.2			0.4		inactive	50 (≈ 23.3 µg/mL)	18	0	0			
CC1CN(c2nc(SCCc3ccc(NC(=N)N)cc3)c(C#N)c3c2COC(C)(C)C3)CC(C)O1 (centres undefined)	0.8	12		86	0.8	inactive	inactive	100 (≈ 49.5 µg/mL)	9	90	90			
CC1CN(c2nc(SCCc3ccc(NC(=O)C(F)(F)F)cc3)c(C#N)c3c2COC(C)(C)C3)CC(C)O1 (centres undefined)	1.6	64			1.6		inactive	12.5 (≈ 6.86 µg/mL)	66	90	0			
CC(C)C[C@@H]1NC(=O)[C@@H](Cc2ccccc2)NC(=O)[C@H](CCN)NC(=O)[C@@H](NC(=O)[C@H](CCN)NC(=O)[C@@H](N)[C@@H](C)O)CCNC(=O)[C@H]([C@@H](C)O)NC(=O)[C@H](CCN)NC(=O)[C@H](CCN)NC1=O [POLYMYXIN B NONAPEPTIDE] (H-T[Dab][Dab][Dab][dF]L[Dab][Dab]T; lactam 3-C)														162
